Test results published in article PMC3027307 (Biochemistry, 2010).

Target: P450-SS9 (cytochrome P450 from Photobacterium profundum strain SS9) (Photobacterium profundum, UniProt Q6LGK6)
Assay: absorbance
Type: binding
Method in brief: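 Enzyme at 0.8-1.8 μM was titrated with fatty acids or derivatives, added from 30-140 mM acetone stocks, at 25 °C with stirring in 0.1 M Na-Hepes pH 7.4 with 0.5 mM EDTA. Absorbance spectra were PCA/SVD-resolved into high-spin, low-spin and P420 standards. Kd came from a tight-binding (square-root) equation fit.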

SMILES	Kd [µM]
CCCCC/C=C\C/C=C\C/C=C\C/C=C\CCCC(=O)O [arachidonic acid]	19.2 ± 4.2
CCCCC/C=C\C/C=C\C/C=C\C/C=C\CCCC(=O)NCC(=O)O [arachidonoyl glycine]	16.7 ± 0.1
CCCCCCCCCCCCCC(=O)O [myristic acid]	0.97 ± 0.42
CCCCCCCC/C=C\CCCCCCCC(=O)NCC(=O)O [oleoyl glycine]	49.5 ± 30
CCCCCCCCCCCCCCCC(=O)O [palmitic acid]	24.3 ± 8.2
